Activity calls are given as the source filed them. No cut-off for these calls is given here.
How the values were obtained:
Mus musculus [1] = assay: Effect on hematopoiesis in gamma-irradiated Swiss albino mouse assessed as increase in radiation-reduced PLT count at 50 mg/kg, ip administered for 5 days and irradiated with gamma radiation after 1 hr of compound administration by automated micro-analyzer; assay type: functional, organism-based; details: time 5.0 day
Outline: (§1)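 Dosing was i.p. 50 mg/kg/day in 10% DMSO for 5 days, followed 1 h after the final injection by 7 Gy whole-body 137Cs gamma irradiation. Complete blood count with platelets (RBC, HGB, PLT, WBC) was done on an automated analyzer 3 days after irradiation. Data are mean ± S.E.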

[2] = Toxicity in ip dosed Swiss albino mouse; assay type: organism-based; details: in vivo
[3] = Toxicity in Swiss albino mouse assessed as effect on liver weight at 50 mg/kg, ip administered for 5 days and observed for 5 days; assay type: organism-based; details: in vivo, 120 h, time 5 day
Nrf2 (Mus musculus) [4] = assay: Activation of Nrf2 in mouse Hepa1c1c7 cells assessed as increase in NQO1 activity at 0.625 uM using menadione as substrate incubated for 20 mins followed by substrate addition and measured after 30 mins by spectrophotometry relative to control; details: filed as activator, time 50.0 min
Nrf2 (Mus musculus) [5] = assay: Activation of Nrf2 in mouse Hepa1c1c7 cells assessed as increase in NQO1 activity at 2.5 uM using menadione as substrate incubated for 20 mins followed by substrate addition and measured after 30 mins by spectrophotometry relative to control; details: filed as activator, time 50.0 min
Mus musculus [6] = assay: Effect on hematopoiesis in gamma-irradiated Swiss albino mouse assessed as increase in radiation-reduced RBC count at 50 mg/kg, ip administered for 5 days and irradiated with gamma radiation after 1 hr of compound administration by automated micro-analyzer; assay type: functional, organism-based; details: time 5.0 day; outline: as §1
[7] = molecular target: Nuclear factor erythroid 2-related factor 2 (Mus musculus) (UniProt Q60795); assay: Activation of Nrf2 in mouse Hepa1c1c7 cells assessed as increase in NQO1 activity at 40 uM using menadione as substrate incubated for 20 mins followed by substrate addition and measured after 30 mins by spectrophotometry relative to control; details: filed as activator, time 50.0 min
Sequence of Nuclear factor erythroid 2-related factor 2 (Mus musculus) (Q60795 whole entry, looked up): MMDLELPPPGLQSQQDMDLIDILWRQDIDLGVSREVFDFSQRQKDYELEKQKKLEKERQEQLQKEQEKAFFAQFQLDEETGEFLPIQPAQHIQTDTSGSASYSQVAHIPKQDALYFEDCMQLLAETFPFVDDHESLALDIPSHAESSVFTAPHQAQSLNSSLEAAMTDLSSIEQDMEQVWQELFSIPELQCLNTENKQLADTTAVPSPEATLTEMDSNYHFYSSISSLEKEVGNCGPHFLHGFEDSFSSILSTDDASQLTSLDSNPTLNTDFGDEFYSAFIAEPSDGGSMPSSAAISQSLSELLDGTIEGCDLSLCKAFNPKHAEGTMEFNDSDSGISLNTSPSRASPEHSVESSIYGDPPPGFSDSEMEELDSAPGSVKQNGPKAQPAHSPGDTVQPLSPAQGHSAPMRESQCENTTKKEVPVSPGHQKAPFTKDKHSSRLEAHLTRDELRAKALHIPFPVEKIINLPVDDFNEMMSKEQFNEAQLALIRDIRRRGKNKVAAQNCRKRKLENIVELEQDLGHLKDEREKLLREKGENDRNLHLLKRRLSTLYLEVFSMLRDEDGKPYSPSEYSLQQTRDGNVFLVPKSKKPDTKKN

Mus musculus [8] = assay: Antioxidant activity against radiation-induced Swiss albino mouse assessed as decrease in MDA level in liver at 50 mg/kg, ip administered for 5 days and irradiated with gamma radiation after 1 hr of compound administration by ELISA relative to control; assay type: functional; design: scale not given: the % may be the effect or the level left; details: time 5 day
Outline: (§2)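 Mice received 50 mg/kg/day i.p. in 10% DMSO for 5 days, plus whole-body 7 Gy 137Cs gamma (0.655 rad/s) 1 h after the last dose. On day 3, five mice per group were anesthetized with urethane. Livers were homogenized in ice-cold 0.1 M PBS pH 7.4. Nrf2 and NQO1 were measured by ELISA, lipid peroxidation as MDA, plus ROS generation. Data are mean ± S.E., one-way ANOVA with Bonferroni.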

Mus musculus [9] = assay: Effect on hematopoiesis in gamma-irradiated Swiss albino mouse assessed as increase in radiation-reduced HGB count at 50 mg/kg, ip administered for 5 days and irradiated with gamma radiation after 1 hr of compound administration by automated micro-analyzer; assay type: functional, organism-based; details: time 5.0 day; outline: as §1
Nrf2 (Mus musculus) [10] = assay: Activation of Nrf2 in mouse Hepa1c1c7 cells assessed as increase in NQO1 activity at 1.25 uM using menadione as substrate incubated for 20 mins followed by substrate addition and measured after 30 mins by spectrophotometry relative to control; details: filed as activator, time 50.0 min
Mus musculus [11] = assay: Antioxidant activity against radiation-induced Swiss albino mouse assessed as decrease in NQO1 level in liver at 50 mg/kg, ip administered for 5 days and irradiated with gamma radiation after 1 hr of compound administration by ELISA relative to control; assay type: functional; design: scale not given: the % may be the effect or the level left; details: time 5 day; outline: as §2
Nrf2 (Mus musculus) [12] = assay: Activation of Nrf2 in mouse Hepa1c1c7 cells assessed as increase in NQO1 activity using menadione as substrate incubated for 20 mins followed by substrate addition and measured after 30 mins by spectrophotometry; details: filed as activator, time 50.0 min
[13] = Toxicity in non-irradiated Swiss albino mouse assessed as increase in NQO1 level at 50 mg/kg, ip administered for 5 days by ELISA; assay type: organism-based; details: in vivo, 120 h, time 5 day
Outline: (§3)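 Non-irradiated mice were dosed 50 mg/kg/day i.p. (vehicle 10% DMSO) for 5 days and compared with vehicle controls. On day 3, five mice per group were anesthetized with urethane. Liver homogenates (ice-cold 0.1 M PBS pH 7.4, stored −80 °C) were assayed for Nrf2 and NQO1 by ELISA, for MDA as lipid peroxide marker, and for ROS. Data are mean ± S.E., n = 5, ANOVA with Bonferroni.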

Nrf2 (Mus musculus) [14] = assay: Activation of Nrf2 in mouse Hepa1c1c7 cells assessed as increase in NQO1 activity at 5 uM using menadione as substrate incubated for 20 mins followed by substrate addition and measured after 30 mins by spectrophotometry relative to control; details: filed as activator, time 50.0 min
Nrf2 (Mus musculus) [15] = assay: Activation of Nrf2 in mouse Hepa1c1c7 cells assessed as increase in NQO1 activity at 20 uM using menadione as substrate incubated for 20 mins followed by substrate addition and measured after 30 mins by spectrophotometry relative to control; details: filed as activator, time 50.0 min
Mus musculus [16] = assay: Antioxidant activity against radiation-induced Swiss albino mouse assessed as decrease in ROS level in liver at 50 mg/kg, ip administered for 5 days and irradiated with gamma radiation after 1 hr of compound administration by ELISA relative to control; assay type: functional; design: scale not given: the % may be the effect or the level left; details: time 5 day; outline: as §2
Nrf2 (Mus musculus) [17] = assay: Activation of Nrf2 in mouse Hepa1c1c7 cells assessed as increase in NQO1 activity at 0.313 uM using menadione as substrate incubated for 20 mins followed by substrate addition and measured after 30 mins by spectrophotometry relative to control; details: filed as activator, time 50.0 min
[18] = Toxicity in non-irradiated Swiss albino mouse assessed as effect on MDA level at 50 mg/kg, ip administered for 5 days by ELISA; assay type: organism-based; details: in vivo, 120 h, time 5 day; outline: as §3
[19] = Toxicity in non-irradiated Swiss albino mouse assessed as increase in ROS level at 50 mg/kg, ip administered for 5 days by ELISA; assay type: organism-based; details: in vivo, 120 h, time 5 day; outline: as §3
[20] = Toxicity in non-irradiated Swiss albino mouse assessed as decrease in Nrf2 level at 50 mg/kg, ip administered for 5 days by ELISA; assay type: organism-based; details: in vivo, 120 h, time 5 day; outline: as §3
[21] = Toxicity in Swiss albino mouse assessed as survival rate at 50 mg/kg, ip administered for 5 days and observed for 30 days; assay type: organism-based; details: in vivo, 720 h, time 30 day
Outline: (§4)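 Albino mice received the compound at 50 mg/kg/day i.p. daily for 5 days, with 10% DMSO i.p. daily as vehicle control; 80 mice were randomised into four groups. Body weight was recorded weekly and survival was checked daily over 30 days. Mice were housed at 25 ± 5 °C, 60 ± 5% humidity and 12 h light/dark, with food and water ad libitum.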

Mus musculus [22] = assay: Antioxidant activity against radiation-induced Swiss albino mouse assessed as increase in Nrf2 level in liver at 50 mg/kg, ip administered for 5 days and irradiated with gamma radiation after 1 hr of compound administration by ELISA relative to control; assay type: functional; details: time 5 day; outline: as §2
[23] = Toxicity in Swiss albino mouse assessed as effect on body weight at 50 mg/kg, ip administered for 5 days and observed for 30 days; assay type: organism-based; details: in vivo, 720 h, time 30 day; outline: as §4
Nrf2 (Mus musculus) [24] = assay: Activation of Nrf2 in mouse Hepa1c1c7 cells assessed as increase in NQO1 activity at 10 uM using menadione as substrate incubated for 20 mins followed by substrate addition and measured after 30 mins by spectrophotometry relative to control; details: filed as activator, time 50.0 min

## COc1cc(NC(=O)CSc2nc3c(I)cc(I)cc3c(=O)n2-c2ccc(S(N)(=O)=O)cc2)cc(OC)c1OC
Mus musculus [1]
  Activity: Active
[2]
  LD50: 500 mg/kg
[3]
  Activity: Non-Toxic
Nrf2 (Mus musculus) [4]
  T/C: 1.08
Nrf2 (Mus musculus) [5]
  T/C: 1.16
Mus musculus [6]
  Activity: Active
[7]
  T/C: 2.42
Mus musculus [8]
  Activity: 28%
Mus musculus [9]
  Activity: Active
Nrf2 (Mus musculus) [10]
  T/C: 1.1
Mus musculus [11]
  Activity: 30%
Nrf2 (Mus musculus) [12]
  Activity: Dose-dependent effect
  CD: 20 µM
[13]
  Activity: Non-Toxic
Nrf2 (Mus musculus) [14]
  T/C: 1.24
Nrf2 (Mus musculus) [15]
  T/C: 1.98
Mus musculus [16]
  Activity: 23%
Nrf2 (Mus musculus) [17]
  T/C: 1.02
[18]
  Activity: Non-Toxic
[19]
  Activity: Non-Toxic
[20]
  Activity: Non-Toxic
[21]
  Activity: Non-Toxic
Mus musculus [22]
  Activity: 19%
[23]
  Activity: Non-Toxic
Nrf2 (Mus musculus) [24]
  T/C: 1.43

From ChEMBL document CHEMBL4765347, “Radiomodulatory effect of a non-electrophilic NQO1 inducer identified in a screen of new 6, 8-diiodoquinazolin-4(3H)-ones carrying a sulfonamide moiety” (Eur J Med Chem, 2020)
